Compound activity deposited in PubChem BioAssay by The Scripps Research Institute Molecular Screening Center.
OXTR ag: agonists of human oxytocin receptor. P30559. CHO-OTR cells, Fluo-8 calcium fluorescence; normalized: DMSO 0%, oxytocin 100%. activation, % at 3 µM. hit rate 0.32% among 320,000;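 active means activation above the mean of all tested compounds plus 3 SD, cutoff set per screening run, cut at about 20% in these data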;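 further: peak over basal fluorescence ratio from a 100 s FLIPR kinetic read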
Target sequence (P30559 whole entry, looked up): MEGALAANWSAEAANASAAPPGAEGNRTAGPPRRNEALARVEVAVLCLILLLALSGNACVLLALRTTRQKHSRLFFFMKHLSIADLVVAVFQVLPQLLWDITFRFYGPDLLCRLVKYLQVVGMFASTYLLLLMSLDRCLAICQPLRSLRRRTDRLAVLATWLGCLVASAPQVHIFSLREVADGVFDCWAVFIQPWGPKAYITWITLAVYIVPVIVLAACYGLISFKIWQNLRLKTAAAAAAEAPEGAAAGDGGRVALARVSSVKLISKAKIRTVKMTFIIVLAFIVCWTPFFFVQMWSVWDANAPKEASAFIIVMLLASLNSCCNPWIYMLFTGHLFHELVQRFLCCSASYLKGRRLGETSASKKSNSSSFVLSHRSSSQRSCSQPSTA
OXTR potentiate: potentiators of human oxytocin receptor; activation, % at 3 µM; P30559; hit rate 0.061% among 320,000; CHO-OTR cells, Fluo-8 calcium fluorescence, potentiator mode; 0% = oxytocin EC15, 100% = EC100; AID 2445;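 active means activation above that plate's cutoff, the mean activation of tested compounds plus 3 SD, cut at about 6.6% in these data, passing the limit was not always enough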;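 further: 100% uses oxytocin at 75 nM as the full agonist control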
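System: human OTR in CHO cells / Also added: sub-maximal oxytocin, roughly EC15 / Control set: EC15 oxytocin low, 75 nM oxytocin high / Schedule: 6 min compound pre-incubation at room temperature, 100 s kinetic read / Compound: single-point 3.0 µM / Replication: singlicate / Technique: Fluo-8 calcium dye fluorescence / Read-out basis: % activation of max/min ratio relative to oxytocin controls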
TRPN1 ag: zebrafish TRPN1 (NompC) channel agonism; HEK293 zebrafish TRPN1-YFP, Fluo-8 calcium fluorescence; 100% = response to 87 µM carbachol; activation, % at 3 µM; hit rate 0.18% among 220,000; AID 1424;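 active means activation above its plate's cutoff, the mean activation of test wells on that plate plus 3 SD, cut at about 19% in these data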;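 further: 0% = DMSO alone and 100% = 87 µM carbachol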
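Material – zebrafish TRPN1-YFP in HEK293 cells · Doses – 3 µM single point · Schedule – dye 1 h 37 °C plus 30 min RT · Signal – Fluo-8 calcium fluorescence, excitation 470-495 nm, emission 515-575 nm · Read-out – % activation versus carbachol response · Control set – carbachol high, DMSO low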
TRPML3 agonist: activates the human TRPML3 channel | Q8TDD5 | HEK293 TRPML3-YFP, Fluo-8 calcium fluorescence; 100% = the carbachol control signal | activation, % at 3 µM | hit rate 0.29% among 220,000;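 active means activation above its plate's cutoff, the mean activation of the plate's test wells plus 3 SD, cut at about 12% in these data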;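 further: 0% = DMSO only wells and 100% = carbachol wells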
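Material: TRPML3-YFP stable HEK293 cells | Dosing: One concentration, 3 µM nominal, 0.3% DMSO | Timing: 125 s total fluorescence read per well | Technique: Fluo-8 calcium dye fluorescence, ex 470-495, em 515-575 nm | Measure: Percent activation from peak-to-basal fluorescence ratio, scaled between DMSO and carbachol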
V1R ag counter: counter-screen for oxytocin receptor agonists: human V1a receptor agonists | hit rate 0.25% among 320,000 | activation, % at 3 µM | CHO-V1R cells, Fluo-8 calcium fluorescence, agonist mode; 0% DMSO, 100% 3 nM vasopressin | P37288 | AID 2797;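 active means activation above the mean activation of all tested compounds plus 3 SD, per screening run, cut at about 20% in these data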;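 further: signal is peak over basal fluorescence ratio across a 100 second FLIPR read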
V1R ag confirm: human V1a receptor agonism, confirmation. shares compounds with V1R ag counter. CHO-V1R cells, Fluo-8 calcium fluorescence, agonist. activation, % at 3 µM. hit rate 20% among 180;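 active means average activation exceeds primary screen hit cutoff, cut at about 21% in these data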;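 further: peak over basal fluorescence ratio during a 100 s FLIPR read; 0% = DMSO only wells and 100% = 3 nM vasopressin wells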
OXTR ag counter: activates oxytocin receptor in V1a agonist counter-screen | hit rate 10% among 180 | activation, % at 3 µM | CHO-OTR cells, Fluo-8 calcium fluorescence | AID 434969 | shares compounds with V1R ag counter;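 active means mean activation over three repeats above the cutoff from the earlier oxytocin receptor agonist screen, cut at about 20% in these data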;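 further: peak over minimum fluorescence ratio within a 100 second FLIPR read; 0% = DMSO only wells and 100% = oxytocin high control wells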
* = called active by the depositor; . = not tested or not shown. Sampled rows, rich in hits. Any-hit rate of the full collection: about 0.55%.

SMILES	OXTR ag	OXTR potentiate	TRPN1 ag	TRPML3 agonist	V1R ag counter	V1R ag confirm	OXTR ag counter
CCCCCCCCCCOC(=O)Cn1c(COc2ccccc2OC)[n+](C)c2ccccc21	10	-15	.	.	56*	12	20
Cc1ccc2sc(N(CCCN(C)C)C(=O)CCS(=O)(=O)c3ccccc3)nc2c1C	15	-12	.	.	24*	2	7
CCOC(=O)c1c(NC(=O)COC(=O)CC(NC(C)=O)c2ccccc2)sc(C(=O)NC)c1C (configuration not stated)	-2	-2	.	.	-1	.	.
CC1CCN(C(=O)C2CCN(S(=O)(=O)c3cnc[nH]3)CC2)CC1	4	-4	-1	0	3	.	.
Cc1noc(C(F)(F)F)c1C(=O)NNC(=O)c1cccc(C(F)(F)F)c1	-1	-3	0	1	20*	1	0
O=C(CSc1ncc(-c2ccc(F)cc2)n1Cc1ccco1)Nc1nccs1	16	-34	0	-1	29*	11	16
O=C(NC(Nc1nc2ccc([N+](=O)[O-])cc2s1)(C(F)(F)F)C(F)(F)F)c1cccnc1	17	-12	18	10	14	.	.
CCCC(=O)N1CCN(c2ccc(NC(=O)c3cccs3)cc2)CC1	0	-14	0	0	0	.	.
COc1ccc(Cl)cc1C(=O)NNC(=S)NC(=O)c1cc(-c2ccccc2)nc2ccccc12	14	-22	5	1	26*	35*	21*
COC(=O)C1=NN(C(=O)c2ccc(C)cc2)C(O)(c2ccc(Cl)cc2)C1 (configuration not stated)	13	-6	0	0	33*	6	18
COCCCn1cnnc1SC(C)C(=O)Nc1ccc(S(=O)(=O)N2CCOCC2)cc1 (configuration not stated)	1	-3	.	.	2	.	.
O=C(CCCC(=O)NCC1CCCO1)NCC1CCCO1 (configuration not stated)	1	0	-1	0	20*	0	0
Cn1c2ccccc2c(=O)c2c(=O)n(C3CCCCCC3)c(C3CCCCC3)nc21	.	.	0	1	.	.	.
CCCN1C(=O)/C(=C/c2ccc(OCC(=O)OCC)cc2)NC1=S	.	.	11	2	.	.	.
COc1ccc(-c2csc(NC(CO)c3nc4ccccc4n3CCCO)n2)cc1 (configuration not stated)	0	-8	.	.	0	.	.
CN(Cc1ccccc1)c1nc2c(c(=O)[nH]c(=O)n2C)n1CCSc1ncccn1	.	.	0	1	.	.	.
CCOc1ccc(NC(=O)c2cccc(NC(=O)c3ccccc3)c2)cc1	1	-18	.	.	50*	2	-1
NS(=O)(=O)c1ccc2nc(NC(=O)Nc3ccc(F)cc3)sc2c1	1	-2	.	.	24*	1	1
Cn1c2ccccc2c(=O)c2c(=O)n(C3CCCCC3)c(-c3cccs3)nc21	19	-7	-1	0	21*	51*	33*
O=c1oc2ccccc2cc1-c1nc2c(s1)CCc1ccccc1-2	-1	-2	0	0	1	.	.
CCCCCc1ccc(OCCCC[n+]2ccc(C)cc2)c(CCCCC)c1	10	-26	-1	0	22*	13	17
CC(C)=CCc1c(O)c(CC=C(C)C)c2c(c1O)-c1cc(O)c(O)cc1CC2	0	1	.	.	0	.	.
CCCCN(CC)S(=O)(=O)c1ccc(C(=O)Nc2nnc(-c3cccs3)o2)cc1	0	-18	0	0	26*	8	4
O=C(NCC(c1ccco1)N1CCCCC1)c1ccc(S(=O)(=O)Nc2ccccc2)cc1 (configuration not stated)	6	-6	.	.	5	.	.
N#C/C(=C/c1ccccc1)C(=O)NCc1ccccc1	-2	-2	0	1	-1	.	.
CC(C)C(C(=O)Nc1ccncc1)c1ccc(Cl)cc1 (configuration not stated)	14	-12	.	.	27*	12	16
COc1ccccc1N(C(=O)c1snc(C(N)=O)c1N)C(C(=O)NC1CCCCC1)c1cccc(OC)c1OC (configuration not stated)	-1	-26	.	.	0	.	.
CCOC(=O)N1CCN(CC(=O)Nc2nc3ccc(OC)cc3s2)CC1	0	-17	.	.	2	.	.
C[C@H](NC(=O)[C@@H]1Cc2ccccc2CN1)C(=O)NC1CCCC1	0	-14	.	.	0	.	.
Cc1ccc(NC(=O)C2COc3ccccc3O2)cc1C (configuration not stated)	-3	-9	.	.	6	.	.
